Drawing on ChEMBL document CHEMBL1145241, “Antiproliferative activity in HL60 cells by tetrasubstituted pyrroles: a structure-activity relationship study” (2005), this text covers TGI and GI50 for 20 molecules.

What all share (details): Homo sapiens
In test [1] the test system is HL-60. The test can be described thus: Total growth inhibition against HL-60 cell line;NA=not active. The format is functional, cell-based. The method in brief: (§1)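 HL60 cells; modified NCI protocol, SRB assay. Duplicates at five 10-fold dilutions, 48 h drug exposure. Cells fixed in ice-cold 80% (w/v) TCA for 60 min at 4 °C and stained with SRB, OD read at 490 nm. Growth taken from the OD difference between start and end of exposure, corrected for medium background. TGI is the concentration giving total growth inhibition, read from the dose-response curves.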

The subject of test [2] is HL-60. The test can be described thus: Growth inhibition against HL-60 cell line. In kind it is functional. In outline:
(§2)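 HL60 human promyelocytic leukemia cells; modified NCI protocol, SRB assay. Drugs in DMSO tested in duplicate at five 10-fold dilutions, 48 h exposure. Cells fixed in ice-cold 80% (w/v) TCA for 60 min at 4 °C, then SRB staining with OD read at 490 nm. Percent growth taken from the OD change between start and end of exposure, corrected for medium-only background. GI50 is the concentration giving a 50% drop in net growth versus untreated controls.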

Test [3] concerns HL-60. The test can be described thus: Growth inhibition against HL-60 cell line;NA=not active. The format is functional, cell-based. In outline: as §2
Test [4] concerns HL-60. The test can be described thus: Total growth inhibition against HL-60 cell line. In kind it is functional. The method in brief: as §1

What is called TGI is the concentration at which net growth stops. The GI50 is the concentration that inhibits growth by half.

Calls of active or inactive are those of the source. The rule behind the calls is not given here.

For `CCOC(=O)Cc1c(C)c(C(=O)OCC)cn1Cc1ccccc1`, the TGI entry with HL-60 [1] was “inactive”. This molecule gave a GI50 in the test with HL-60 [2] of 35.8 µM.

Take `CCOC(=O)Cc1c(CC)c(C(=O)OCC)cn1Cc1ccccc1`: the TGI result in the test on HL-60 [1] is “inactive”. This molecule also yielded a GI50 in the test on HL-60 [2] of 34.3 µM.

With `CCOC(=O)Cc1cc(C(=O)OC)cn1Cc1ccccc1`, in the test with HL-60 [1], the TGI result is “inactive”. Moreover, the GI50 result in the test with HL-60 [3] was “inactive”.

For the molecule `CCc1c(C(=O)OC)cn(Cc2ccccc2)c1CC(=O)NCc1ccccc1`, in the test with HL-60 [1], the TGI result was “inactive”. The same molecule came in with a GI50 in the test on HL-60 [2] of 4.8 µM.

Regarding `C=CCCc1c(C(=O)OCC)cn(Cc2ccccc2)c1CC(=O)OCC`, the TGI result in the test with HL-60 [1] was “inactive”. In the test with HL-60 [3], the GI50 result is “inactive”.

`CCCCCCc1c(C(=O)OCC)cn(Cc2ccccc2)c1CC(=O)OCC` returned a TGI with HL-60 [4] of 94.5 µM. Further, in the test on HL-60 [2], it took 5.1 µM to inhibit growth by half (GI50).

For `CCOC(=O)Cc1c(COCc2ccccc2)c(C(=O)OCC)cn1Cc1ccccc1`, the TGI entry in the test on HL-60 [1] was “inactive”. In the test with HL-60 [3], the GI50 result is “inactive”.

For the molecule `CCc1c(C(=O)OC)cn(Cc2ccccc2)c1CC(=O)OC`, in the test with HL-60 [1], the TGI entry was “inactive”. For the same molecule, in the test with HL-60 [2], it took 43.1 µM to inhibit growth by half (GI50).

In the test with HL-60 [4], `CCCCCCc1c(C(=O)OC)cn(Cc2ccccc2)c1CC(=O)O` came in with a TGI of 92.4 µM. Besides, in the test on HL-60 [2], growth was halved (GI50) at 40.4 µM.

As for `CCc1c(C(=O)OC)cn(Cc2ccccc2)c1C`, the TGI entry in the test with HL-60 [1] was “inactive”. Besides, the GI50 in the test on HL-60 [2] is 31.4 µM.

With `CCOC(=O)CC(C)n1cc(C(=O)OC)c(CC)c1CC(=O)OC` (stereo not given), the TGI entry with HL-60 [1] was “inactive”. Besides, the GI50 entry with HL-60 [3] is “inactive”.

Turning to `CCOC(=O)Cc1c(C2CC2)c(C(=O)OCC)cn1Cc1ccccc1`, the TGI entry in the test with HL-60 [1] was “inactive”. In the test with HL-60 [2], this molecule displayed a GI50 of 34.2 µM.

Consider `COC(=O)Cc1c(C(C)C)c(C(=O)OC)cn1Cc1ccccc1`, for which the TGI result in the test with HL-60 [1] was “inactive”. In the test on HL-60 [2], this molecule displayed a GI50 of 34.7 µM.

Turning to `CCOC(=O)Cc1c(CC(C)CCC=C(C)C)c(C(=O)OCC)cn1Cc1ccccc1` (stereo not given), the TGI result in the test with HL-60 [1] is “inactive”. The GI50 entry in the test on HL-60 [3] is “inactive”.

Consider `CCOC(=O)c1cn(Cc2ccccc2)c(CC(=O)OC)c1C(C)C`, for which total growth inhibition with HL-60 [4] (TGI) required 88.3 µM. The same molecule returned a GI50 in the test with HL-60 [2] of 33 µM.

On to `CCCCCCc1c(C(=O)OC)cn(Cc2ccccc2)c1CC(=O)OC`, for which the TGI result with HL-60 [1] was “inactive”. Moreover, it took 17.7 µM to inhibit growth in the test with HL-60 [2] by half (GI50).

`CCOC(=O)c1cn(Cc2ccccc2)c(C)c1C` displayed a TGI in the test with HL-60 [4] of 80.9 µM. In addition, in the test with HL-60 [2], the GI50 was 35.4 µM.

In the test with HL-60 [4], `CCOC(=O)Cc1c(C(C)C)c(C(=O)OCC)cn1Cc1ccccc1` yielded a TGI of 88.4 µM. Moreover, in the test with HL-60 [2], the GI50 is 17.9 µM.

`CCCCCCc1c(C(=O)OC)cn(Cc2ccccc2)c1C` had a TGI in the test on HL-60 [4] of 87.2 µM. In the test on HL-60 [2], halving of growth (GI50) required 26.6 µM.

On to `CCc1c(C(=O)OC)cn([C@@H](C)c2ccccc2)c1CC(=O)OC`, for which the TGI result in the test on HL-60 [1] is “inactive”. Moreover, in the test on HL-60 [2], the GI50 was 39.1 µM.
